One block for each compound: values may come before it. Calls of active or inactive are those of the source. No cut-off for these calls is given here.
Legend:
[1] = system: Z-138; experiment: Induction of cell cycle arrest in human Z138 cells assessed as increase in sub-2n cell population measured upto 1000 nM measured for 5 days by propidium iodide staining based flow cytometric analysis; type: functional; settings: time 5.0 day
[2] = system: MDA-MB-468; experiment: Induction of cell cycle arrest in human MDA-MB-468 cells assessed as decrease in 2n cell population measured upto 5000 nM measured for 2 to 7 days by propidium iodide staining based flow cytometric analysis; type: functional; settings: time 2-7 day
[3] = system: MDA-MB-468; experiment: Induction of cell cycle arrest in human MDA-MB-468 cells assessed as increase in sub-2n cell population measured upto 5000 nM measured for 7 to 10 days by propidium iodide staining based flow cytometric analysis; type: functional; settings: time 7-10 day
[4] = system: Z-138; experiment: Induction of apoptosis in human Z138 cells assessed as dead cells incubated for 6 days by annexin-V/FITC propidium iodide staining based flow cytometry analysis; type: functional, cell-based; settings: dose 200.0 nM, time 6.0 day
[5] = system: Z-138; experiment: In vivo inhibition of PRMT5 in human Z138 cells xenografted in mouse assessed as increase in p53 level at 100 mg/kg, po BID measured for 7 days by immunohistochemical analysis; type: functional, organism-based; settings: time 7.0 day
[6] = target: E3 ubiquitin-protein ligase Mdm2 (Homo sapiens) (UniProt Q00987); experiment: In vivo inhibition of PRMT5 in human Z138 cells xenografted in mouse assessed as increase in MDM2 expression at 100 mg/kg, po BID measured for 7 days; type: functional, organism-based; settings: Z-138, time 7.0 day
[7] = system: Z-138; experiment: In vivo inhibition of PRMT5 in human Z138 cells xenografted in mouse assessed as increase in p21 expression at 100 mg/kg, po BID measured for 7 days; type: functional, organism-based; settings: time 7.0 day
[8] = Antiproliferative activity against human MT-3 cells assessed as cell growth inhibition incubated for 10 days; type: functional; settings: MT-3, 240 h, time 10 day
[9] = system: EB-3; experiment: Antiproliferative activity against human EB-3 cells assessed as cell growth inhibition incubated for 10 days; type: functional; settings: EB-3, 240 h, time 10 day
Summary of the method: (§1)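 Outsourced panel run in 384-well plates. Cells were grown in RPMI-1640/10% FBS or a special medium at 37°C, 5% CO2. Compound was added 24 h after seeding as a 10-point, 3.16-fold series in 0.1% DMSO. Medium was refreshed and cells re-dosed at 168 h, with a time-zero plate kept. At 240 h cells were fixed, nuclei stained and imaged. gIC50 is growth midway between untreated and time zero, from a 4-parameter fit.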

[10] = system: COLO 205; experiment: Antiproliferative activity against human COLO 205 cells assessed as cell growth inhibition incubated for 10 days; type: functional; settings: COLO 205, 240 h, time 10 day
Summary of the method: (§2)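 Cells kept in RPMI-1640 with 10% FBS, 2 mM L-alanyl-L-glutamine and 1 mM Na pyruvate (or a special medium) at 37°C, 5% CO2. Compound added 24 h after seeding, 10 concentrations in 3.16-fold dilution, 0.1% DMSO final. Medium replaced and cells re-dosed at 168 h; 240 h incubation. Nuclei fixed, dye-stained and imaged. gIC50 = growth midway between untreated and time-zero cell counts, from a 4-parameter fit.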

[11] = system: DLD-1; experiment: Antiproliferative activity against human DLD-1 cells assessed as cell growth inhibition incubated for 10 days; type: functional; settings: DLD-1, 240 h, time 10 day; summary of the method: as §1
[12] = system: HCT-8; experiment: Antiproliferative activity against human HCT-8 cells assessed as cell growth inhibition incubated for 10 days; type: functional; settings: HCT-8, 240 h, time 10 day; summary of the method: as §1
[13] = system: SW1417; experiment: Antiproliferative activity against human SW1417 cells assessed as cell growth inhibition incubated for 10 days; type: functional; settings: SW1417, 240 h, time 10 day
[14] = system: RL95-2; experiment: Antiproliferative activity against human RL95-2 cells assessed as cell growth inhibition incubated for 10 days; type: functional; settings: RL95-2, 240 h, time 10 day
[15] = Antiproliferative activity against human OE21 cells assessed as cell growth inhibition incubated for 10 days; type: functional; settings: OE21, 240 h, time 10 day
[16] = Antiproliferative activity against human OCUG-1 cells assessed as cell growth inhibition incubated for 10 days; type: functional; settings: OCUG-1, 240 h, time 10 day
[17] = system: 769-P; experiment: Antiproliferative activity against human 769-P cells assessed as cell growth inhibition incubated for 10 days; type: functional; settings: 240 h, time 10 day; summary of the method: as §2
[18] = system: SK-NEP-1; experiment: Antiproliferative activity against human SK-NEP-1 cells assessed as cell growth inhibition incubated for 10 days; type: functional; settings: SK-NEP-1, 240 h, time 10 day
[19] = system: COLO-829; experiment: Antiproliferative activity against human COLO-829 cells assessed as cell growth inhibition incubated for 10 days; type: functional; settings: COLO-829, 240 h, time 10 day; summary of the method: as §2
[20] = system: RPMI-8226; experiment: Antiproliferative activity against human RPMI-8226 cells assessed as cell growth inhibition incubated for 10 days; type: functional; settings: RPMI-8226, 240 h, time 10 day
[21] = system: NCI-H596; experiment: Antiproliferative activity against human NCI-H596 cells assessed as cell growth inhibition incubated for 10 days; type: functional; settings: NCI-H596, 240 h, time 10 day
[22] = system: NCI-H292; experiment: Antiproliferative activity against human NCI-H292 cells assessed as cell growth inhibition incubated for 10 days; type: functional; settings: NCI-H292, 240 h, time 10 day
[23] = system: SW900; experiment: Antiproliferative activity against human SW900 cells assessed as cell growth inhibition incubated for 10 days; type: functional; settings: SW900, 240 h, time 10 day
[24] = system: Calu-1; experiment: Antiproliferative activity against human Calu-1 cells assessed as cell growth inhibition incubated for 10 days; type: functional; settings: Calu-1, 240 h, time 10 day; summary of the method: as §1
[25] = system: NCI-H661; experiment: Antiproliferative activity against human NCI-H661 cells assessed as cell growth inhibition incubated for 10 days; type: functional; settings: NCI-H661, 240 h, time 10 day
[26] = system: Caov-3 cell line; experiment: Antiproliferative activity against human Caov-3 cell line assessed as cell growth inhibition incubated for 10 days; type: functional; settings: Caov-3, 240 h, time 10 day; summary of the method: as §1
[27] = system: BXPC-3; experiment: Antiproliferative activity against human BXPC-3 cells assessed as cell growth inhibition incubated for 10 days; type: functional; settings: BXPC-3, 240 h, time 10 day; summary of the method: as §2
[28] = system: LNCaP; experiment: Antiproliferative activity against human LNCaP cells assessed as cell growth inhibition incubated for 10 days; type: functional; settings: 240 h, time 10 day
[29] = system: SW872; experiment: Antiproliferative activity against human SW872 cells assessed as cell growth inhibition incubated for 10 days; type: functional; settings: SW872, 240 h, time 10 day
[30] = system: A673; experiment: Antiproliferative activity against human A673 cells assessed as cell growth inhibition incubated for 10 days; type: functional; settings: A673, 240 h, time 10 day; summary of the method: as §2
[31] = system: A-431; experiment: Antiproliferative activity against human A-431 cells assessed as cell growth inhibition incubated for 10 days; type: functional; settings: A-431, 240 h, time 10 day; summary of the method: as §2
[32] = target: Protein arginine N-methyltransferase 5 (Homo sapiens) (UniProt O14744); experiment: Inhibition of PRMT5 in human Z138 cells assessed as short MDM4 splicing at 200 to 1000 nM incubated for 3 days by RT-PCR analysis; type: cell-based; settings: dose 200-1000 nM, time 3.0 day
[33] = system: Z-138; experiment: Induction of cell cycle arrest in p53 knockout human Z138 cells assessed as accumulation of cells at G1 phase at 50 to 500 nM incubated for 4 days; type: functional, cell-based; settings: dose 50-500 nM, time 4.0 day
[34] = system: U-2940; experiment: Antiproliferative activity against human U-2940 cells assessed as reduction in cell viability; type: functional, cell-based

Protein arginine N-methyltransferase 5 (Homo sapiens), sequence (O14744 whole entry): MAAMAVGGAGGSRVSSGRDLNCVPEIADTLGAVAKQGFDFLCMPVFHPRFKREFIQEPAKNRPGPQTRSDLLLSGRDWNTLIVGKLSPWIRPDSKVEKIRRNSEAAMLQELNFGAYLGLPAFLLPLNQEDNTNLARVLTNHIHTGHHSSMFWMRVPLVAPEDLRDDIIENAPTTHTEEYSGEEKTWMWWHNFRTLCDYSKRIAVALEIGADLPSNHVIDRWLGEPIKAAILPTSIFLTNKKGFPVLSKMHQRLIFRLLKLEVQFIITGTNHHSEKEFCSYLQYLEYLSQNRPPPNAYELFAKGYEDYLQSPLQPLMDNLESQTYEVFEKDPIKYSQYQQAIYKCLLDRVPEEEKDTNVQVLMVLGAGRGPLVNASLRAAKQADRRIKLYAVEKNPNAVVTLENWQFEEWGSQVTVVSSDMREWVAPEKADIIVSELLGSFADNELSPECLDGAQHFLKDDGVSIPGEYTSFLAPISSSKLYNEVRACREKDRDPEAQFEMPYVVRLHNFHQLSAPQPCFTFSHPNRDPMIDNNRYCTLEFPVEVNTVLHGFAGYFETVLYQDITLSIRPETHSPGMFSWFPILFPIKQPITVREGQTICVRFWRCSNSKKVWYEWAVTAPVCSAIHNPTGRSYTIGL
E3 ubiquitin-protein ligase Mdm2 (Homo sapiens), sequence (Q00987 whole entry, looked up): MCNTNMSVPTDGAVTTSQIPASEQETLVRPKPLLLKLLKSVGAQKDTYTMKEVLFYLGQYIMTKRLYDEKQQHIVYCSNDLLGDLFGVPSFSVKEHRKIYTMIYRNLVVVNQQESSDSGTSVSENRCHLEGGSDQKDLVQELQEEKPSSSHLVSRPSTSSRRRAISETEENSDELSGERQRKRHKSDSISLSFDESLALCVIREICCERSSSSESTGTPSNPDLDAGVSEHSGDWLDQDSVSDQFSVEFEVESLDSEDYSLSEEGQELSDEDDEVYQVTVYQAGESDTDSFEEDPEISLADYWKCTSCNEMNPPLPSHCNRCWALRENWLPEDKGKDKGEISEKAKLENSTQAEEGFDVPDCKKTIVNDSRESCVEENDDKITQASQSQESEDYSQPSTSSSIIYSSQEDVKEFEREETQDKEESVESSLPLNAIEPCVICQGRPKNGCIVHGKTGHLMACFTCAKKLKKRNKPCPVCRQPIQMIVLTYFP

inhibition [6]: Active
SMILES: CC(=O)N1CCC(Nc2cc(C(=O)NC[C@H](O)CN3CCc4ccccc4C3)ncn2)CC1 [PEMRAMETOSTAT]
Activity [1]: Active
Activity [2]: inactive
Activity [3]: Active
Activity [4]: Dose-Dependent Effect
inhibition [5]: Active
inhibition [7]: Active

GI50 [10]: 10000 nM
GI50 [11]: 134 nM
GI50 [12]: 430 nM
GI50 [13]: 773 nM
GI50 [18]: 264 nM
GI50 [19]: 54.4 nM
GI50 [20]: 58.4 nM
GI50 [21]: 188 nM
GI50 [22]: 166 nM
GI50 [23]: 3250 nM
GI50 [24]: 3050 nM
GI50 [25]: 152 nM
GI50 [27]: 160 nM
GI50 [28]: 2930 nM
GI50 [29]: 54 nM
GI50 [31]: 549 nM
inhibition [32]: Active
SMILES: O=C(NC[C@H](O)CN1CCc2ccccc2C1)c1ccnc(NC2CCC2)c1
GI50 [8]: 46.4 nM
GI50 [9]: 299 nM
GI50 [14]: 218 nM
GI50 [15]: 146 nM
GI50 [16]: 379 nM
GI50 [17]: 203 nM
GI50 [26]: 298 nM
GI50 [30]: 119 nM
Activity [33]: Active
Activity [34]: Active

— ChEMBL document CHEMBL5653630, “Activation of the p53-MDM4 regulatory axis defines the anti-tumour response to PRMT5 inhibition through its role in regulating cellular splicing” (Sci Rep, 2018)
